In ChEMBL document CHEMBL4765426, “Design, synthesis and in vitro anti-influenza A virus evaluation of novel quinazoline derivatives containing S-acetamide and NH-acetamide moieties at C-4” (Eur J Med Chem, 2020):
pIC50: −log10 of the molar value.

What was measured:
[1] = Cytotoxicity against human A549 cells assessed as reduction in cell viability after 48 hrs by CCK8 assay; assay type: cell-based
Influenza A virus [2] = test: Antiviral activity against Influenza A virus A/WSN/33(H1N1) infected in HEK293T-Gluc cells assessed as inhibition of virus infection at 10 uM pretreated for 2 hrs followed by viral infection and measured after 24 hrs by Gaussia luciferase reporter gene assay; assay type: functional; conditions: A/WSN/1933(H1N1), HEK-293T, time 26 hrs
In short: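 A single-concentration screen at 10 μM was run against A/WSN/33 (H1N1) in HEK293T-Gluc reporter cells. These cells carry a stably transfected pLenti6-Gluc construct expressing negative-strand Gaussia luciferase RNA that is converted to positive strand upon infection. Inhibition ratio of infection was read from Gluc activity.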

Influenza A virus [3] = test: Antiviral activity against Influenza A virus A/WSN/33(H1N1) infected in HEK293T-Gluc cells pretreated for 2 hrs followed by viral infection and measured after 24 hrs by Gaussia luciferase reporter gene assay; assay type: functional, organism-based; conditions: A/WSN/1933(H1N1), HEK-293T
In short: (§1)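 Reporter cells were HEK293T cells stably transfected with pLenti6-Gluc, which constitutively expresses negative-strand Gaussia luciferase RNA that becomes positive-strand on IAV infection. Cells were infected with A/WSN/33 or A/PR/8/1934 (H1N1). Antiviral activity was read as Gluc signal, and IC50 values were derived. Ribavirin served as positive control.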

[4] = Cytotoxicity against human HEK293T cells assessed as reduction in cell viability after 48 hrs by CCK8 assay; assay type: cell-based, HEK-293T
[5] = Selectivity index, ratio of CC50 for human HEK293T cells to IC50 for Influenza A virus A/WSN/33(H1N1) infected in HEK293T-Gluc cells; assay type: toxicity, cell-based; conditions: read-out: Ratio CC50/IC50
Influenza A virus [6] = test: Antiviral activity against Influenza A virus A/PR/8/34 (H1N1) infected in HEK293T-Gluc cells pretreated for 2 hrs followed by viral infection and measured after 24 hrs by Gaussia luciferase reporter gene assay; assay type: functional, organism-based; conditions: A/Puerto Rico/8/1934(H1N1), HEK-293T; in short: as §1

Structure (SMILES) | CC50 at 48 h [1] [µM] | inhibition at 10 µM (Influenza A virus [2]) [%] | pIC50 (Influenza A virus [3]) | CC50 at 48 h [4] [µM] | selectivity ratio [5] | pIC50 (Influenza A virus [6])
O=C(CNc1nc(N2CCc3ccccc3C2)nc2ccccc12)Nc1ccccc1 | 10.7 | 98.2 | 5.41 | 36.6 | 9.44 | 6.39
O=C(CNc1nc(N2CCCC2)nc2ccccc12)NCc1ccco1 | – | – | 4.40 | > 100 | > 2.54 | –
O=C(CNc1nc(N2CCc3ccccc3C2)nc2ccccc12)Nc1ccc2ccccc2c1 | – | – | 5.46 | > 100 | > 29.1 | –
O=C(CNc1nc(N2CCOCC2)nc2ccccc12)NCc1ccccc1 | > 100 | – | 5.42 | > 100 | > 26.1 | 5.22
CCN(CC)c1nc(NCC(=O)NCc2ccccc2)c2ccccc2n1 | > 100 | – | 5.30 | > 100 | > 20 | 5.24
O=C(CNc1nc(N2CCc3ccccc3C2)nc2ccccc12)NCc1ccccc1 | 12.8 | – | 5.16 | 29.4 | 4.3 | 6.92
CCN(CC)c1nc(SCC(=O)Nc2ccccc2)c2ccccc2n1 | > 100 | – | 5.14 | > 100 | > 13.9 | 5.77
O=C(CNc1nc(N2CCCC2)nc2ccccc12)Nc1cc(Cl)cc(Cl)c1 | 5.92 | – | 5.04 | 15.9 | 1.75 | 6.02
